B1: tRNA (parent)
chain: GUUCCGUUGGCGUAAUGGUAACGCGUCUCCCUCCUAAGGAGAAGACUGCGGGUUCGAGUCCCGUACGGAACG

Variants at the floor of the assay were thinned out.

Variants of B1 are the subject of this data set. Briefly: yeast fitness relative to wild type (ratio to wild type); higher = fitter; tRNA-Arg(CCU), competitive growth, 37 C, YPD. A digest of the protocol: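 Genotype frequency changes were the basis for Darwinian fitness relative to wild type. The frequencies came from 100-nucleotide paired-end sequencing of gene amplicons from the start population and each end population of pooled yeast strains with tRNA-Arg(CCU) gene variants at the native locus. Competition ran in YPD at 37°C for 24 hours in six replicates, genotypes needed ≥ 100 starting reads, and estimates < 0.5 were set to 0.5.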
On to GUUCCGUUGGCGUAAUGGUAACGUGUCUCCCUCCUGAGGAGAAGACUGCGGGUUCGAGUCCCGAACGGAACG, for which the yeast fitness amounted to 0.595.
Turning to GUUCCGUUGGCGUAAUGGUAACGGGUCUCCCUCCUAAGGAGAAGACUGCGGCUUCGAGUCCCGUACGGAACG, the yeast fitness is at most 0.5.
Consider GUUCCGUUGGCGUAAUGGUAACGGGUCUCCCUCCUAAGGAGAAGACUGCGGAUUCGAGUCCCGUACGGAACG, for which the yeast fitness came out at 0.566.
With GUUCCGUUGGCGUAAUGGUAACGGGUCUCCCUCCUAAGGAGAAGACUGCAGGUUCGGGUCCCGUACGGAACG, the yeast fitness was at most 0.5.
For GUUCCGUUGGCGUAAUGGUAACGUGUCUCCCUCCUAUGGUGAAGACUGCGGGUUCGAGUCCCGUACGGAACG, the yeast fitness stood at 0.568.
With GUUCCGUUGGCGUAAUGGUAACGGGUCCCCCUCCUAAGGAGAAGACUGCCGGUUCGAGUCCCGUACGGAACG, the yeast fitness is at most 0.5.
GUUCCGUUGGCGUAAUGGUAACGUGUCUCCCUCCUGAGGAGAAGACUGCGGGUUGGAGUCCCGUACGGAACG: the yeast fitness is at most 0.5.
In the case of GUUCCGUUGGCGUAAUGGUAACGUGUCUCCCUCCUAAGGCGAAGACUGCGGGUUCGAGUCCCGUACGCAACG, the yeast fitness came out at 0.502.
Take GUUCCGUUGGCGUAAUGGUAACGGGUCGGCCUCCGAAGGAGAAGACAGCGGGUUCGAGUCCCGUACGGAACG: the yeast fitness was 0.606.
GUUCCGUUGGCGUAAUGGUAACGGGUCUCCCUCCUAAGGAAAAGAUUGCGGGUUCGAGUCCCGUGCGGAACG: the yeast fitness is at most 0.5.
As to GUUCCGUUGGCGUAAUGGUAACGGCUCUCGCCCCUAAGGAGAAGACUGCGGGUUCGAGUCCCGUACCGAACG, the yeast fitness was at most 0.5.
Take GUUCCGUUGGCGUAAUGGUAACGUGUCUCCCUCCUAAGGGGAAGACUGCGGGUUCGAGUCCCGUACGGAACG: the yeast fitness was 0.72.
For GUUCCGUUGGCGUAAUGGUAACGGGACUCCCUCCUAAGGAGAAGACUGCGGGUUCGAGUCCCGUCCGGAACG, the yeast fitness is at most 0.5.
Next, GUUCCGUUGGCGUAAUGGUAACGGGUCCCCCUCCUAAGGAGAUGACUGCGGGUUCGAGUACCGUACGGAACG: at most 0.5; GUUCCGUUGGCGUAAUGGUAACGGGUCUCCCUCCUAAGCAGAAGACUGCGGGUUCGGGUCCCGUGCGGAACG: at most 0.5; GUUCCGUUGGCGUAAUGGUAACGGGUCUCCCUCCUAAGGAGAAGACUACGGGUUCGACUCCCGUACGGAACG: 0.735.
For GUUCCGUUGGCGUAAUGGUAACGGGUCUCCCUCCUAAGGAGAAGACUGCAGGUUGGAGUCCCGUACGGAACG, the yeast fitness was at most 0.5.
With GUUCCGUUGGCGUAAUGGUAACGUGUCUCCCUCCUUAGGAGAAGACUGGGGGUUCGAGUCCCGUACGGAACG, the yeast fitness amounted to 0.544.
With GUUCCGUUGGCGUAAUGGUAACGUGUCUCCCUCCUGAGGAGAAGACUGCGGGUUCGACUCCCGUAGGAAACG, the yeast fitness worked out at 0.569.
Consider GUUCCGUUGGCGUAAUGGUAACGGGUCUCCCUCCUAAGGAGAAGACUCCGGGUUCGGGUCCCGUACGCAACG, for which the yeast fitness is at most 0.5.
GUUCCGUUGGCGUAAUGGUAACGGGUCUCCCUCCUAAGGAGAAGACUGCGCGUUCGAGUCCCGUACGGAACG: the yeast fitness was determined as 0.537.
As to GUUCCGUUGGCGUAAUGGUAACGGGACUCCCUUCUAAGGAGAAGACUGCGGGUACGAGUCCCGUACGGAACG, the yeast fitness was 0.609.
Turning to GUUCCGUUGGCGUAAUGGUAACGGGACUCCCUUCUAAGGAGAAGACUGCGGGUUCGAGUCCCGUACGGAACG, the yeast fitness is at most 0.5.
Next, GUUCCGUUGGCGUAAUGGUAACGGGUCUCCCUCCUAAGGAGAAGACUGCGGGGUCGAGUCCCGUACGGAACG: at most 0.5; GUUCCGUUGGCGUAAUGGUAACGUGUCUCCCUCCUACGGAGAAGACUGCCGGUUCGAGUCCCGUACGGAACG: 0.547.
Turning to GUUCCGUUGGCGUAAUGGUAACGGGUCUCCCUCCUAAGGAGAAGACUGCGGGUUCGAGUCCCGAACGGACCG, the yeast fitness is at most 0.5.
Next, GUUCCGUUGGCGUAAUGGUAACGUGUCUCCCUCCUGAGGAGAAGACAGCGGGUUCGAGUCCCGUACGGAACG: 0.529; GUUCCGUUGGCGUAAUGGUAACGGGUCUCCCUCCUAACGAGAAGAAUGCGGGUUCGAGUCCCGUACGGAACG: at most 0.5.
In the case of GUUCCGUUGGCGUAAUGGUAACGUGUCUCCCUCCUAGGGAGAAGUCUGCGGGUUCGAGUCCCGUACGGCACG, the yeast fitness is at most 0.5.
With GUUCCGUUGGCGUAAUGGUAACGGGUCGCCCUUCUAAGGAGUAGACUGCAGGUUCGAGUCCCGUACGGAUCG, the yeast fitness is at most 0.5.
Turning to GUUCCGUUGGCGUAAUGGUAACGUGUCUCCCUCCUAGGGAGAAGACUGCGGGUUCGAGUCCCGUACGGAACG, the yeast fitness was found to be 0.708.
Next, GUUCCGUUGGCGUAAUGGUAACGGGUCGCCCUCCUAAGGAGAAGAGUGCGGGUUCGAGUCCCGUACUGAACG: at most 0.5; GUUCCGUUGGCGUAAUGGUAACGUGUCUCCCUCCUUAGGAGAAGACUGCGGGUUGGGGUCCCCUACGGAACG: at most 0.5.
Turning to GUUCCGUUGGCGUAAUGGUAACGGGCCUCCUUCCUAAGGAGAAGACUGCGGGUUCGAGUCCCGUACGGAACG, the yeast fitness was determined as 0.747.
GUUCCGUUGGCGUAAUGGUAACGGCUCUCCCUCCUAAGGAGAAGACUGCGGGUUCGAGUCCCGUAAGGAACG: the yeast fitness is at most 0.5.
In the case of GUUCCGUUGGCGUAAUGGUAACGGGUCUCCCUCCUAAGGAAAAAACUGCGGGAUCGAGUCCCGUAUGGAACG, the yeast fitness is at most 0.5.
For GUUCCGUUGGCGUAAUGGUAACGGGUCUCCCUCCUAAGGAGAAAACUGCGGGUUCGAGUCCCGUACGGAACG, the yeast fitness worked out at 0.568.
Take GUUCCGUUGGCGUAAUGGUAACGGGUCUCCCUCCUAAGGAGAACACUGCGGGUUCGAGUCCCGUACGGAACG: the yeast fitness worked out at 0.66.
GUUCCGUUGGCGUAAUGGUAACGUGUCUCCCUCCUGAGGAGAAGACUGCGGGUUCGAGUCCCCUACGGAACG: the yeast fitness was at most 0.5.
GUUCCGUUGGCGUAAUGGUAACGGGUCUCCCGCCUGAGGAGAAGACUGCGGGUUCGAGUACCGUUCGGAACG: the yeast fitness is at most 0.5.
For GUUCCGUUGGCGUAAUGGUAACGGGUCCCCCUCCUAAGGAGAAGACUGCGGGUUCGAGUCCCGUACGGAACG, the yeast fitness worked out at 0.508.
With GUUCCGUUGGCGUAAUGGUAACGUGUCUCCCUCCUAAGGGGAAGACUGCGGGUUCGAGUUCCGUCCGGAACG, the yeast fitness is at most 0.5.
Consider GUUCCGUUGGCGUAAUGGUAACGGGUCUCCCUCCUAAGGAGAAGACUGCGGGUUCGAGUCCCGUACGAAACG, for which the yeast fitness was determined as 0.653.
As for GUUCCGUUGGCGUAAUGGUAACGGGCCUCCCUCCUAAGGAGAAGACUGCGGGUUCGAGUCCCGUACGGAACG, the yeast fitness was found to be 0.688.
On to GUUCCGUUGGCGUAAUGGUAACGGCUCUCCCUCCAAAGGAGAAGACUGCGGAUUCGAGUCCCGUACGGAACG, for which the yeast fitness is at most 0.5.
Take GUUCCGUUGGCGUAAUGGUAACGGGUCUCCCUCCAAAGGAGAAGACUCCGGGUUCGAGUCCCGUACGGAACG: the yeast fitness was at most 0.5.
GUUCCGUUGGCGUAAUGGUAACGGGUCUCCCUCCUAACGAGAAGACUGCGGGUUCGAGUCCAGUACGGAACG: the yeast fitness was 0.852.
For GUUCCGUUGGCGUAAUGGUAACGUGUCUCCCUCCUAAGGCGAAGACUGCGGCUUCGAGUCCCGUACAGAACG, the yeast fitness is at most 0.5.
GUUCCGUUGGCGUAAUGGUAACGGGUCCCCGUCCUAAGGAGAAGACUGCGGGUUCGAGUCCCGUAUGGAACG: the yeast fitness is at most 0.5.
Next, GUUCCGUUGGCGUAAUGGUAACGUGUCUCCCUCCUAUGGAGAUGACUGCGGGUUCGAGUCCCGUACGGAACG: 0.646; GUUCCGUUGGCGUAAUGGUAACGGGUCUCCCUCCUAAGGAGAAGACUGCGGGUUCCAGCCCCGUACGGAACG: at most 0.5; GUUCCGUUGGCGUAAUGGUAACGUGUCUCCCUCCUUAGGAGAGGACUGCGGGUUCGAGUCCCGUACGGAACG: 0.509.
Next, GUUCCGUUGGCGUAAUGGUAACGUGUCUCCCUCCUCAGGAGAAGCCUGCGGGUUUGAGUCCCGUACGGAUCG: at most 0.5.
With GUUCCGUUGGCGUAAUGGUAACGGGUCUCCCUCCUAAGGAGAAGACUGCGGGUUCGACUCCUGUACGGAACG, the yeast fitness was at most 0.5.
As for GUUCCGUUGGCGUAAUGGUAACGGGUCUCCCUCCUAAGGAGAAGACUGCGGGUCAGAGUCCCGUUCGGAACG, the yeast fitness is at most 0.5.
For GUUCCGUUGGCGUAAUGGUAACGUGUCUCCCUCCUAGGAAGAAGACUCCGGGUUCGAGUCCCGUACGGAACG, the yeast fitness is at most 0.5.
With GUUCCGUUGGCGUAAUGGUAACGGGUCUCCCUCCUAAGCAGAAGACUGCGGGUUCGAGUUCCGUUCGGAACG, the yeast fitness is at most 0.5.
In the case of GUUCCGUUGGCGUAAUGGUAACGGGUCUCCCUCCUAAGGAGAAGACUGCGGGUCCGAGUCCCGUACGCAACG, the yeast fitness was at most 0.5.
On to GUUCCGUUGGCGUAAUGGUAACGUGUCUCCCUCCUCAGGAGAAGUCUGCGGGUUCGAGUCCCGUACGGAACG, for which the yeast fitness was 0.513.
In the case of GUUCCGUUGGCGUAAUGGUAACGGGUCUCCCUCCUAAGAAGAAGACUGCGGGUUCGAGUCCCGUACGGAACG, the yeast fitness turned out to be 0.643.
The result for GUUCCGUUGGCGUAAUGGUAACGGGACUCCCUCCAAAGGAGAAGACUGCGGGUUUGAGUCCCGUGCGGCACG reads at most 0.5; that for GUUCCGUUGGCGUAAUGGUAACGGGUCUCCCUCCUAAGGAGAACACUGCGGGUUCGAGUCCCGUACGUAACG, 0.663.
Take GUUCCGUUGGCGUAAUGGUAACGGGUCUCCCUCCUAAGGAGAAGACUGCGGGUUCGAGUCCCAUACGGAACG: the yeast fitness stood at 0.554.
Next, GUUCCGUUGGCGUAAUGGUAACGGGACUCCCUCCUAAGGAGAAGAAUGCGGGUUCGACUCCCGUACGGAACG: at most 0.5.
In the case of GUUCCGUUGGCGUAAUGGUAACGGGUCUCCCUCCUAAGGAGAAGACUGCCGGUUCGAGUCCCGUACGGAACG, the yeast fitness stood at 0.543.
Take GUUCCGUUGGCGUAAUGGUAACGGGUCUCCCUCCUAAGGAGAAGACUGCAGGUUCGAGUCCCGUACGGAACG: the yeast fitness was 0.616.
Consider GUUCCGUUGGCGUAAUGGUAACGGGUCGCCCUUCUAAGGAGUAGACUGCAGGUUCGAGUCCCGUACGGAACG, for which the yeast fitness is at most 0.5.
Turning to GUUCCGUUGGCGUAAUGGUAACGGGUCUCCCUCCUAAGGAGAAGACUGCGGGGUCGGGUCCCGUACGGAACG, the yeast fitness turned out to be 0.545.
Regarding GUUCCGUUGGCGUAAUGGUAACGGGUCUCCCUCCUAACGAGAAGACUGCGGGUUCGAGUCCCGUCCGGAACG, the yeast fitness was 0.513.
GUUCCGUUGGCGUAAUGGUAACGGGUCUCCCUCCUAAGGAGAAGACUGCGGGUGGGAGUCCUGUACGGAACG: the yeast fitness is at most 0.5.
For the variant GUUCCGUUGGCGUAAUGGUAACGGGUCUCCCUCCUAAGGAGAAGACUGCGGGUUCGAGGCCCGUUCGGAACG, the yeast fitness came to 0.659.
GUUCCGUUGGCGUAAUGGUAACGGGUCUCCCUCCGAAGGAGAAGACUGCGGGUUCGAGUCCCGUAUGGAACG: the yeast fitness is at most 0.5.
Take GUUCCGUUGGCGUAAUGGUAACGUGUCUCCCUCCUAGGGAGAGGACUGAGGGUUCGAGUCCCGUACGGAACG: the yeast fitness is at most 0.5.
For GUUCCGUUGGCGUAAUGGUAACGGCUCUCGCCCCUAAGGAGAAGACUGCGGGUUCGAAUUCCGUACGGAACG, the yeast fitness is at most 0.5.
Consider GUUCCGUUGGCGUAAUGGUAACGUGUCUCCCUCCUCAGGAGAACACUGCGGGUUCGAGUCCAGUACGGAACG, for which the yeast fitness was found to be 0.752.

These data come from the RNAGym collection of RNA variant scans (doi:10.1126/science.aae0568).
